Assay outcomes deposited in PubChem by The Scripps Research Institute Molecular Screening Center.
Rows were chosen to be rich in hits. Some 2.1% of all compounds tested hit in one or more screens of this group.
IMP-1 inhibitor: blocks Pseudomonas aeruginosa IMP-1 metallo-beta-lactamase | purified IMP-1, nitrocefin hydrolysis, epi-absorbance fluorescence | inhibition, % at 5.6 µM | 290,000 compounds, 0.45% hits | AID 1556;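 active means inhibition above the mean plus 3 SD of all compounds in the same screening run, cut at about 4.5% in these data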
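Assay system: purified recombinant IMP-1 beta-lactamase. Input: IMP-1 0.2 nM before substrate addition. Buffer or medium: Zinc- and detergent-supplemented HEPES buffer, pH 7.1. Schedule: 25 °C, 15 min preincubation, 25 min reaction. Signal: Epi-absorbance fluorescence, 480 nm excitation, 530 nm emission. Evaluation: percent inhibition from optical density relative to buffer-blank wells.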
PKA-R1A act: PKA-R1A complex activation | P00514+P68181 | PKA-R1A dissociation, Cy5-IP20 fluorescence polarization; scaled: DMSO 0%, 113 µM cGMP 100% | activation, % at 11.4 µM | 340,000 compounds, 0.083% hits | AID 504707;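 active means percent activation above the mean of all tested compounds plus 3 SD, cut at about 19% in these data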;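 further: higher means more PKAc released from R1A so a rise in polarization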
MsrA inhibitor: inhibitors of bovine MsrA. purified bovine MsrA, absorbance read-out. inhibition, % at 15.5 µM. 360,000 compounds, 0.75% hits; in the data active means inhibition above about 4.5%
VIM-2 inhibitor: blocks Pseudomonas aeruginosa VIM-2 metallo-beta-lactamase; purified VIM-2, nitrocefin hydrolysis, epi-absorbance fluorescence; inhibition, % at 5.6 µM; 290,000 compounds, 0.89% hits;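 active means inhibition above the mean of all tested compounds plus 3 SD, cutoff set per screening run, cut at about 7.5% in these data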;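 further: red hydrolysis product quenches plate fluorescence so inhibitors raise well fluorescence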
MsrA act: bovine methionine sulfoxide reductase A activation. 360,000 compounds, 0.3% hits. activation, % at 10.6 µM. purified bovine MsrA, absorbance read-out; in the data active means activation above about 7.5%
PKA-R2B act: activates the human PKA-R2B holoenzyme complex; PKA-R2B holoenzyme dissociation, Cy5-IP20 fluorescence polarization; R2B truncated from residue 108, S112A mutant; 0% DMSO only, 100% 113 µM cGMP; activation, % at 11.4 µM; 340,000 compounds, 0.079% hits;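 active means activation above a cutoff set at the mean over all compounds plus 3 SD, cut at about 18% in these data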;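 further: higher means more holoenzyme dissociation and a rise in polarization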
Target sequence (P31323 whole entry, looked up, other chains not shown, the tested form may be a part): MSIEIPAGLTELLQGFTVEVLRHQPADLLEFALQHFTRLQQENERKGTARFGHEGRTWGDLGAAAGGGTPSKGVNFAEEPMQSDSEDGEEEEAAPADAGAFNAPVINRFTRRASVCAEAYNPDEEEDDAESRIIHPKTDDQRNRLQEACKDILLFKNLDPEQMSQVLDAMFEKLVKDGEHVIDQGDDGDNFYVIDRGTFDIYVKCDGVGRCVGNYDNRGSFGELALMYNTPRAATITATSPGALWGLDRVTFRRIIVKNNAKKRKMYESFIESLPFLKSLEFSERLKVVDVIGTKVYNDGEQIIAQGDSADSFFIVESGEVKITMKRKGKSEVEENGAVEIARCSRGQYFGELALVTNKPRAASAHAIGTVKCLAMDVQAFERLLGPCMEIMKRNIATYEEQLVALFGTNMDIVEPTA
A number is an active result; . = inactive; / = not tested or not shown.

SMILES	IMP-1 inhibitor	PKA-R1A act	MsrA inhibitor	VIM-2 inhibitor	MsrA act	PKA-R2B act
C[C@H]1CN([C@@H](C)CO)C(=O)c2c(c3ccccc3n2C)-c2ccccc2CO[C@H]1CN(C)C(=O)Nc1cccc(F)c1	/	/	.	/	/	/
COc1ccc(CCn2c(=N)c(C(=O)NC3CCCC3)cc3c(=O)n4ccccc4nc32)cc1	.	.	.	.	.	.
COc1ccc(N2CCN(CC(=O)NCc3ccc(Cl)cc3)CC2)cc1	.	.	.	.	.	.
Cc1ccccc1NC1=C(Cl)C(=O)N(C2CCCCC2)C1=O	8.2	.	.	.	.	.
CN1CCN(CCCNC(=O)c2ccc3c(Cl)c4c(nc3c2)CCCC4)CC1	.	.	.	9.4	.	.
COc1ccc(/C=C/C(=O)Nc2nc(C)cc(C)n2)cc1OC	.	.	4.9	.	.	.
Cc1ccc(C)c(SCC(=O)Nc2oc(C)c3c(C)n[nH]c(=O)c23)c1	/	.	.	/	.	.
O=c1[nH][nH]c2c1C(c1cccc(C(F)(F)F)c1)OC(CCc1ccccc1)C2 (stereo unspecified)	/	/	.	/	.	/
c1ccc(-c2nn3cnnc3c3ccccc23)cc1	.	.	.	10.9	.	.
CCOc1ccc(NC(=O)c2ccc3[nH]c(=O)c(=O)[nH]c3c2)cc1	.	.	4.6	.	.	.
COc1ccc(/C=C/C(=O)NCCCNC(=O)/C=C/c2ccc(OC)c(OC)c2)cc1OC	/	.	.	/	.	.
C[C@H](CO)N1C[C@H](C)[C@@H](CN(C)S(=O)(=O)c2ccc(Oc3ccccc3)cc2)OCc2cnnn2CCCC1=O	/	.	.	/	.	.
Cc1ccc2nc(Nc3ccc(F)cc3)c3nncn3c2c1	7.6	.	.	.	.	.
O=C(NCCCN1CCOCC1)c1cc2c([nH]c3ccccc32)c(-c2cccc(Br)c2)n1	.	.	.	12.2	.	.
c1ccc(N2CCN(c3nc4ccccc4n4nnnc34)CC2)cc1	.	.	.	.	.	.
CC(=O)Nc1ccc(C2=NOC(C)(C)C(=O)N2Cc2cccc(C#N)c2)cc1	/	/	.	/	.	/
Cc1ccc(N2C(=O)c3cccc(Oc4ccc(Cl)cc4)c3C2=O)c(C)c1	.	.	.	.	.	.
Cc1cccc2c1cnn2C(=O)Nc1ccccc1Cl	.	.	.	.	.	.
COc1cc(-c2ccc3c(=O)c4ccccc4n(C)c3c2)cc(OC)c1OC	.	.	.	12	.	.
O=C(Oc1ccc2c(-c3ccccc3)cc(=O)oc2c1)C1CCCCC1	.	.	19	.	.	.
Fc1ccc(CSc2ccc3nnc(-c4ccccn4)n3n2)cc1	.	.	.	9.3	.	.
CCOc1ccccc1NC=C1C(=O)OC(C)(C)OC1=O	.	.	.	.	.	.
Cn1c2ccccc2c(=O)c2ccc(C#Cc3ccccn3)cc21	.	/	.	10	/	/
Cc1ccc(NC(=S)N2CCN(CCN3C(=O)c4cccc5cccc(c45)C3=O)CC2)cc1	.	.	.	8.1	.	.
COc1cc(Br)cc(/C=N/N(CCO)C2=NS(=O)(=O)c3ccccc32)c1OC	.	.	.	.	.	.
SMILES	IMP-1 inhibitor	PKA-R1A act	MsrA inhibitor	VIM-2 inhibitor	MsrA act	PKA-R2B act
COc1ccc(-n2sc3ccc(F)cc3c2=O)cc1	/	.	.	/	12	.
CN(Cc1ccccc1)C(=O)C1CCN(S(=O)(=O)c2ccc3nc4c(c(C(=O)O)c3c2)CCCC4)CC1	5.5	.	.	.	.	.
CC(OC(=O)CCc1ccccc1)C(=O)Nc1ccc(Cl)cn1 (stereo unspecified)	/	.	.	/	.	.
Cc1nc(NCC(c2ccccc2)N(C)C)c2c(C)c(C)sc2n1 (stereo unspecified)	.	.	.	7.8	.	.
CCOc1ccc(CCNC(=O)C2CC(C)=CCC2C(=O)O)cc1OCC (stereo unspecified)	38	.	.	.	.	.
CCCN1CCN(CCCNC(=O)c2cc3c(=O)[nH]c4ccccc4c3s2)CC1	.	.	.	10.2	.	.
CCCCc1ccc(NC(=O)CN2NS(=O)(=O)c3ccccc3C2=O)cc1	5.5	.	.	.	.	.
COc1cccc(CN2CCN(CC(=O)NCCc3ccccc3)CC2)c1	.	.	.	.	.	.
